The chains are these.
B1: Osa-1-4 twister ribozyme (parent)
chain: CCGCCUAACACUGCCAAUGCCGGUCCCAAGCCCGGAUAAAAGUGGAGGGGGCGG

The record followed here is the RNAGym collection of RNA variant scans (doi:10.1002/anie.201605470).

The variants in this data set derive from B1. Briefly: self-cleavage, relative activity (ratio to wild type); higher = more cleavage; co-transcriptional. In a few lines: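 Relative activity is the fraction cleaved divided by that of the wild-type ribozyme. The library came from a DNA template for a 54-nucleotide Oryza sativa twister ribozyme, doped at the 48 positions downstream of the cleavage site with 97 % wild-type base and 1 % of each other base. After 2 h of in vitro transcription at 37 °C with co-transcriptional self-cleavage, the RNA was reverse-transcribed with a template-switching oligonucleotide, amplified by PCR and deep-sequenced, and reads with or without upstream sequence gave the cleavage status.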
As for CCGCCUAACACUGCCAAUGCCGGUCCCAAGCCCGGAUAAAAAUCGAGGGGGCGG, the self-cleavage turned out to be 0.57.

On to CCGCCUAACACUGCCAAUGCCGGUCCCAAGCCCGGAUAAAAAUAGAGGGGGCGG, for which the self-cleavage came out at 0.5.

Turning to CCGCCUAACACUGCCAAUGCCGGUCCCAAGCCCGGAUAAAAAUUGAGGGGGCGG, the self-cleavage stood at 0.31.

Take CCGCCUAACACUGCCAAUGCCGGUCCCAAGCCCGGAUAAAACUGGAGGGAGCGG: the self-cleavage turned out to be 0.14.

Take CCGCCUAACACUGCCAAUGCCGGUCCCAAGCCCGGAUAAAACUGGAGGGUGCGG: the self-cleavage was found to be 0.32.

Regarding CCGCCUAACACUGCCAAUGCCGGUCCCAAGCCCGGAUAAAACUGGAGGGCGCGG, the self-cleavage was 0.15.

For CCGCCUAACACUGCCAAUGCCGGUCCCAAGCCCGGAUAAAACUGGAGGCGGCGG, the self-cleavage came out at 0.07.

In the case of CCGCCUAACACUGCCAAUGCCGGUCCCAAGCCCGGAUAAAACUGGAGGAGGCGG, the self-cleavage is 0.06.

CCGCCUAACACUGCCAAUGCCGGUCCCAAGCCCGGAUAAAACUGGAGGUGGCGG: the self-cleavage was 0.05.

As for CCGCCUAACACUGCCAAUGCCGGUCCCAAGCCCGGAUAAAACUGGAGGGGGCGG, the self-cleavage came to 0.4.

Turning to CCGCCUAACACUGCCAAUGCCGGUCCCAAGCCCGGAUAAAAAUGGAGGGGGCGG, the self-cleavage came to 0.84.

Take CCGCCUAACACUGCCAAUGCCGGUCCCAAGCCCGGAUAAAAUUGGAGGGGGCGG: the self-cleavage was 0.14.

Take CCGCCUAACACUGCCAAUGCCGGUCCCAAGCCCGGAUAAAACGGGAGGGGGCGG: the self-cleavage was determined as 0.09.

Regarding CCGCCUAACACUGCCAAUGCCGGUCCCAAGCCCGGAUAAAACCGGAGGGGGCGG, the self-cleavage came out at 0.11.

Regarding CCGCCUAACACUGCCAAUGCCGGUCCCAAGCCCGGAUAAAACAGGAGGGGGCGG, the self-cleavage stood at 0.1.

With CCGCCUAACACUGCCAACGCCGGUCCCAAGCCCGGAUAAAACUGGAGGGGGCGG, the self-cleavage came to 0.21.

For the variant CCGCCUAACACUGCCAAGGCCGGUCCCAAGCCCGGAUAAAACUGGAGGGGGCGG, the self-cleavage stood at 0.32.

For CCGCCUAACACUGCCAAAGCCGGUCCCAAGCCCGGAUAAAACUGGAGGGGGCGG, the self-cleavage came out at 0.23.

As to CCGCCUAACACUGCCAAUGCCGGUCCCAAGCCCGGAUAAAAAUGGAGGGGGCAG, the self-cleavage turned out to be 0.58.

For CCGCCUAACACUGCCAAUGCCGGUCCCAAGCCCGGAUAAAAAUGGAGGGGGCUG, the self-cleavage turned out to be 0.19.

CCGCCUAACACUGCCAAUGCCGGUCCCAAGCCCGGAUAAAAAUGGAGGGGGCCG: the self-cleavage was 0.1.

In the case of CCGCCUAACACUGCCAAUGCCGGUCCCAAGCCCGGAUAAAACUGGAGGGGCCGG, the self-cleavage came to 0.06.

Regarding CCGCCUAACACUGCCAAUGCCGGUCCCAAGCCCGGAUAAAACUGGAGGGGACGG, the self-cleavage is 0.08.

As to CCGCCUAACACUGCCAAUGCCGGUCCCAAGCCCGGAUAAAACUGGAGGGGUCGG, the self-cleavage stood at 0.06.

With CCGCCUAACACUGCCAAUGCCGGUCCCAAGCCCGGAUAAAACUGGAGGGGGCGU, the self-cleavage was 0.43.

On to CCGCCUAACACUGCCAAUGCCGGUCCCAAGCCCGGAUAAAACUGGAGGGGGCGC, for which the self-cleavage worked out at 0.3.

In the case of CCGCCUAACACUGCCAAUGCCGGUCCCAAGCCCGGAUAAAACUGGAGGGGGCGA, the self-cleavage came out at 0.26.

On to CCGCCUAACACUGCCAAUGCCGGUCCCAAGCCCGGAUAAAAAUGGAGGGAGCGG, for which the self-cleavage worked out at 0.45.

CCGCCUAACACUGCCAAUGCCGGUCCCAAGCCCGGAUAAAAAUGGAGGGCGCGG: the self-cleavage was determined as 0.64.

With CCGCCUAACACUGCCAAUGCCGGUCCCAAGCCCGGAUAAAAAUGGAGGGUGCGG, the self-cleavage worked out at 0.83.

CCGCCUAACACUGCCAAUGCCGGUCCCAAGCCCGGAUAAAAAUGGAGAGGGCGG: the self-cleavage stood at 0.06.

In the case of CCGCCUAACACUGCCAAUGCCGGUCCCAAGCCCGGAUAAAAAUGGAGCGGGCGG, the self-cleavage worked out at 0.06.

Consider CCGCCUAACACUGCCAAUGCCGGUCCCAAGCCCGGAUAAAAAUGGAGUGGGCGG, for which the self-cleavage amounted to 0.05.

As for CCGCCUAACACUGCCAAUGCCGGGCCCAAGCCCGGAUAAAUGUGGAGGGGGCGG, the self-cleavage was 0.02.

With CCGCCUAACACUGCCAAUGCCGGCCCCAAGCCCGGAUAAAUGUGGAGGGGGCGG, the self-cleavage is 0.27.

Regarding CCGCCUAACACUGCCAAUGCCGGUCCCAAGCCCGGAUAAAAAUGGACGGGGCGG, the self-cleavage came to 0.07.

For the variant CCGCCUAACACUGCCAAUGCCGGUCCCAAGCCCGGAUAAAAAUGGAUGGGGCGG, the self-cleavage is 0.07.

Take CCGCCUAACACUGCCAAUGCCGGUCCCAAGCCCGGAUAAAAAUGGAAGGGGCGG: the self-cleavage worked out at 0.08.

Regarding CCGCCUAACACUGCCAAUGCCGGUCCCAAGCCCGGAUAAAACUGAAGGGGGCGG, the self-cleavage came to 0.06.

In the case of CCGCCUAACACUGCCAAUGCCGGUCCCAAGCCCGGAUAAAACUGCAGGGGGCGG, the self-cleavage came out at 0.06.

For the variant CCGCCUAACACUGCCAAUGCCGGUCCCAAGCCCGGAUAAAACUGUAGGGGGCGG, the self-cleavage was found to be 0.05.

For the variant CCGCCUAACACUGCCAAUGCCGGUCCCAAGCCCGGAAAAAAAUGGAGGGGGCGG, the self-cleavage was found to be 0.51.

For CCGCCUAACACUGCCAAUGCCGGUCCCAAGCCCGGACAAAAAUGGAGGGGGCGG, the self-cleavage amounted to 0.88.

Consider CCGCCUAACACUGCCAAUGCCGGUCCCAAGCCCGGAGAAAAAUGGAGGGGGCGG, for which the self-cleavage worked out at 0.89.

Take CCGCCUAACACUGCCAAUGCCGGUCCCAAGCCCGGAUAAAAAAGGAGGGGGCGG: the self-cleavage stood at 0.16.

As to CCGCCUAACACUGCCAAUGCCGGUCCCAAGCCCGGAUAAAAACGGAGGGGGCGG, the self-cleavage stood at 0.11.

CCGCCUAACACUGCCAAUGCCGGUCCCAAGCCCGGAUAAAAAGGGAGGGGGCGG: the self-cleavage turned out to be 0.16.

For the variant CCGCCUAACACUGCCAAUGCCGGGCCCAAGCCCGGAUAAAACUGGAGGGGGCGG, the self-cleavage is 0.02.
